Test results: PubChem BioAssay
Calls of active or inactive are those of the source.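 The calls were made as follows, unless noted: active = GFP response above 150% of the DMSO level; inconclusive = fewer than 70 events counted for a yeast strain; inactive = the rest.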

Columns and labels:
[1] = hit retest on RPL19A-GFP reporter strain – cell-based, S. cerevisiae, flow cytometry, cherry picks, mother/daughter gates, confirmation (AID 2270;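 active = GFP response below 50% of the DMSO control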); settings: 3 h, at 10 µM, stronger effect = lower value, 100 = same GFP as DMSO wells
[2] = yeast TOR pathway reporter LAP4-GFP change – cell-based, cherry picks, flow cytometry, mother/daughter gates, confirmation (AID 2271;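 active = GFP response above 150% of the DMSO control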;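 also: ratio of sample to DMSO plate mean so 100% equals DMSO level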); settings: S. cerevisiae LAP4-GFP strain, 3 h, at 10 µM, stronger effect = higher value, 100 means same as DMSO control
Summary of the method: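 System: GFP-fusion yeast strain; Incubation: compound exposure 3 h at 30 °C, end-over-end rotation; Measured by: GFP by flow cytometry; Read-out: median GFP fluorescence as percent of plate-mean DMSO wells; Medium: synthetic complete (SC) yeast growth medium; Compound: single test-compound dose, 10 µM final; Benchmarks: DMSO-only negative wells, rapamycin 400 ng/mL positive wells.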

[3] = TOR pathway reporter MEP2-GFP, retest of hits – S. cerevisiae, flow cytometry GFP, cherry picks, confirmation (AID 2272;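 active = GFP response above 150% of the DMSO control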;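 also: ratio of well signal to plate DMSO mean so 100% equals DMSO level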); settings: S. cerevisiae MEP2-GFP strain, 3 h, at 10 µM, stronger effect = higher value
[4] = yeast AGP1-GFP fluorescence change, single-dose – cell-based, flow cytometry, S. cerevisiae, cherry picks, confirmation (AID 2273);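 also: median GFP channel fluorescence over the whole cell population gate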; settings: S. cerevisiae AGP1-GFP strain, 3 h, at 10 µM
[5] = TOR pathway CIT2 reporter hit retest – S. cerevisiae, GFP fusion, cherry picks, mother/daughter gates, confirmation (AID 2274); settings: S. cerevisiae CIT2-GFP strain, flow cytometry, 3 h, at 10 µM, stronger effect = higher value
[6] = measured here: daughter cell gate
[7] = measured here: mother cell gate
[8] = measured here: daughter cell gate response
[9] = measured here: mother cell gate response

Row | Compound | GFP response vs DMSO [1] | GFP response vs DMSO [1, 6] | GFP response vs DMSO [1, 7] | GFP response relative to DMSO [2] | GFP response relative to DMSO [2, 8] | GFP response relative to DMSO [2, 9] | GFP response vs DMSO [3] | GFP response, % of DMSO [4] | GFP response, % of DMSO [5] | GFP response, % of DMSO [5, 6] | GFP response, % of DMSO [5, 7]
1 | COc1cc(C)c(C)cc1S(=O)(=O)N1CCCCC1c1cccnc1 (stereo unspecified) | 98.4% (inactive) | 98.8% | 99.2% | 102% (inactive) | 105% | 99.5% | 99.5% (inactive) | 100% (inactive) | 96.4% (inactive) | 100% | 95.6%
2 | O=C(COc1c(Br)cc(Br)c2cccnc12)N1CCc2ccccc2C1 | 98.2% (inactive) | 97.8% | 97.2% | 140% (inactive) | 124% | 144% | 112% (inactive) | 93.2% (inactive) | 101% (inactive) | 102% | 95.6%
3 | COc1ccc(S(=O)(=O)N2CCC(O)(c3ccc(Cl)cc3)CC2)cc1 | 101% (inactive) | 99.6% | 101% | 97.9% (inactive) | 97.6% | 97.2% | 105% (inactive) | 91.9% (inactive) | 107% (inactive) | 106% | 104%
4 | Cn1c(=O)[nH]c(=O)c2c1nc(N1CCCCC1)n2CCOc1ccccc1 | 99% (inactive) | 99.5% | 100% | 98.7% (inactive) | 100% | 102% | 102% (inactive) | 104% (inactive) | 103% (inactive) | 101% | 103%
5 | CCN(Cc1ccccc1)S(=O)(=O)c1ccc(C(=O)Nc2nnc(-c3ccccc3OC)o2)cc1 | 98.4% (inactive) | 98.6% | 98.4% | 94.1% (inactive) | 92.8% | 94% | 102% (inactive) | 96.4% (inactive) | 98.3% (inactive) | 97.2% | 99.7%
6 | Cc1c(O)nc(SC2CC(=O)N(c3ccccc3)C2=O)[nH]c1=O (stereo unspecified) | 96.4% (inactive) | 96.5% | 96.7% | 109% (inactive) | 101% | 107% | 99.5% (inactive) | 97.1% (inactive) | 96.4% (inactive) | 98.3% | 96.8%
7 | O=C(/C=C/c1ccc(O)cc1)c1ccc(O)cc1O | 93.7% (inactive) | 92.9% | 94.6% | 96.7% (inactive) | 97.6% | 96.1% | 102% (inactive) | 109% (inactive) | 103% (inactive) | 103% | 102%
8 | CC(Oc1ccc(Br)cc1)C(=O)Nc1nc(-c2ccccn2)cs1 (stereo unspecified) | 104% (inactive) | 95.9% | 105% | 241% (active) | 184% | 258% | 117% (inactive) | 92.9% (inactive) | 98.3% (inactive) | 97.2% | 93.8%
9 | Cc1ccc2nc(Cl)c3nnnn3c2c1 | 66.6% (inactive) | 58.4% | 56.7% | 281% (active) | 153% | 270% | 152% (inactive) | 109% (inactive) | 82.8% (inactive) | 84.8% | 72.3%
10 | O=C1ON=C(c2ccccc2)/C1=C/c1ccco1 | 95.8% (inactive) | 86.4% | 85.2% | 169% (active) | 137% | 161% | 141% (inactive) | 89.2% (inactive) | 83.5% (inactive) | 92.7% | 70%
11 | Cc1cccc(CS(=O)(=O)c2ncc(Cl)c(C(=O)NCc3ccc4c(c3)OCO4)n2)c1 | 99.7% (inactive) | 99% | 102% | 90.2% (inactive) | 91% | 91.1% | 102% (inactive) | 98.7% (inactive) | 107% (inactive) | 105% | 108%
12 | Cc1ccc(S(=O)(=O)NCC23C=CC(O2)C2C(=O)N(c4ccccc4)C(=O)C23)cc1 (stereo unspecified) | 98.4% (inactive) | 98.9% | 98.7% | 96.7% (inactive) | 97.6% | 97.2% | 102% (inactive) | 99.9% (inactive) | 105% (inactive) | 105% | 104%
13 | Cc1nn(C)c(C)c1N1C(=O)c2cccc3c(Br)ccc(c23)C1=O | 103% (inactive) | 102% | 103% | 136% (inactive) | 137% | 134% | 207% (active) | 112% (inactive) | 148% (inactive) | 152% | 141%
14 | CN(C)c1ccc(/C=C/c2cc[n+](C)cc2)cc1 | 111% (inactive) | 109% | 109% | 160% (active) | 168% | 159% | 215% (active) | 109% (inactive) | 149% (inactive) | 129% | 134%
15 | O=C(NCCN1CCOCC1)c1ccc(CS(=O)(=O)Cc2ccccc2F)o1 | 99.6% (inactive) | 100% | 99.7% | 98.6% (inactive) | 99.7% | 98.2% | 103% (inactive) | 104% (inactive) | 110% (inactive) | 108% | 110%
16 | O=C(N/N=C/c1c(Cl)cccc1Cl)c1cccc(F)c1 | 95.6% (inactive) | 95.3% | 94% | 92.9% (inactive) | 94.4% | 93.4% | 103% (inactive) | 97.5% (inactive) | 97.2% (inactive) | 99.3% | 97.1%
17 | Cc1occc1-c1nnc(-c2cc([N+](=O)[O-])cc([N+](=O)[O-])c2)o1 | 88.1% (inactive) | 82.8% | 85.9% | 142% (inactive) | 126% | 149% | 123% (inactive) | 135% (inactive) | 87.2% (inactive) | 85.7% | 81.8%
18 | O=S(=O)(c1cccc(C(F)(F)F)c1)c1ccc(O)cn1 | 98.8% (inactive) | 99.4% | 98.5% | 96.7% (inactive) | 99.2% | 95.1% | 100% (inactive) | 94.7% (inactive) | 104% (inactive) | 106% | 103%
19 | CCCc1[nH]nc2c1C(c1ccc(OCCN3CCOCC3)c(OC)c1)C(C#N)=C(N)O2 (stereo unspecified) | 96.6% (inactive) | 96.4% | 98.2% | 97.9% (inactive) | 99.2% | 96.1% | 102% (inactive) | 93.9% (inactive) | 101% (inactive) | 103% | 101%
20 | O=C(CCC(F)(F)F)N1CCC(CO)(CCc2ccccc2)CC1 | 102% (inactive) | 99.8% | 102% | 91.4% (inactive) | 95.6% | 92.1% | 102% (inactive) | 101% (inactive) | 107% (inactive) | 106% | 106%
21 | O=C(Nc1cccc(O)c1)c1ccc(Br)cc1 | 96% (inactive) | 97% | 97.2% | 98.8% (inactive) | 96.5% | 100% | 102% (inactive) | 103% (inactive) | 102% (inactive) | 102% | 100%
22 | COc1cccc(/C=N/Nc2nc(-c3cccnc3)nc3ccccc23)c1 | 94.7% (inactive) | 93.3% | 93.5% | 104% (inactive) | 101% | 106% | 106% (inactive) | 101% (inactive) | 103% (inactive) | 103% | 100%
23 | Clc1ccc(-n2cccc2)cn1 | 101% (inactive) | 99.2% | 102% | 93.8% (inactive) | 95.6% | 95.2% | 100% (inactive) | 96.3% (inactive) | 99.1% (inactive) | 98.1% | 101%
24 | O=[N+]([O-])c1ccc(N2N=C(c3ccco3)CC2c2ccccc2)cc1 (stereo unspecified) | 104% (inactive) | 104% | 97.7% | 107% (inactive) | 104% | 108% | 131% (inactive) | 99.8% (inactive) | 105% (inactive) | 105% | 103%
25 | CCOC(=O)c1c(C)[nH]c(C)c1C(=O)COC(=O)c1cc2ccccc2cc1O | 96.2% (inactive) | 97.3% | 94.8% | 106% (inactive) | 104% | 109% | 103% (inactive) | 103% (inactive) | 98.4% (inactive) | 96.8% | 96.7%
26 | CCOC(=O)C1CCCN(c2nc3c(C)cccn3c(=O)c2/C=C(\C#N)C(=O)NCc2ccco2)C1 (stereo unspecified) | 102% (inactive) | 101% | 101% | 101% (inactive) | 102% | 99.5% | 114% (inactive) | 95.2% (inactive) | 104% (inactive) | 104% | 100%
